Laboratory results published in ChEMBL document CHEMBL4038327, “Inhibitory Kappa B Kinase α (IKKα) Inhibitors That Recapitulate Their Selectivity in Cells against Isoform-Related Biomarkers” (J Med Chem, 2017).

Tests used:
[1] = molecular target: T1, Inhibitor of nuclear factor kappa-B kinase subunit beta (Homo sapiens, UniProt O14920); assay: Inhibition of IKKbeta in human U2OS cells assessed as TNFalpha induced IkBalpha degradation at 100 uM preincubated for 1 hr followed by TNFalpha stimulation for 30 mins by Western blot analysis; assay type: cell-based; settings: 0.5 h
T1 sequence (O14920 whole entry): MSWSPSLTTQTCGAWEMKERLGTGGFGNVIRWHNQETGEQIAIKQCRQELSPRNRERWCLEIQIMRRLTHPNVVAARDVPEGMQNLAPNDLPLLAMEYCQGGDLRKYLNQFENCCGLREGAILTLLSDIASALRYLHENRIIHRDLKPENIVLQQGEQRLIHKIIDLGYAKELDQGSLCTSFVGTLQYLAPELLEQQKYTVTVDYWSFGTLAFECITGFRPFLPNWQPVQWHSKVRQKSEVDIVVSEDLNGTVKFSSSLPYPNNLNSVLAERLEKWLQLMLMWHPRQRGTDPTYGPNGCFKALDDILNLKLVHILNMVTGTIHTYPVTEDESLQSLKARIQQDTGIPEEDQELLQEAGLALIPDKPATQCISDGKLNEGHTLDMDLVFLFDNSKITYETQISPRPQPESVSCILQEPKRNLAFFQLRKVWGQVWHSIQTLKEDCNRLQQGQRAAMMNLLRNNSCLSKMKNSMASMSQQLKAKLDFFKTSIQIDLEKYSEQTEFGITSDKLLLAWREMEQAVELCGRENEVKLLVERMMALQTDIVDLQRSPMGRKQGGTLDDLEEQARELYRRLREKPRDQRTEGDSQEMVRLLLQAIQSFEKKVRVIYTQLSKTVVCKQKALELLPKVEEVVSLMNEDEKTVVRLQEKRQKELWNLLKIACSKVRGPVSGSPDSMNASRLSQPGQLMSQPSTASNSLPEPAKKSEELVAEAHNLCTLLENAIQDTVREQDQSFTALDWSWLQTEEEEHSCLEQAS
Outline: (§1)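 U2OS cells were grown in McCoy's 5A medium at 37 °C under 5% CO2 and made quiescent by 24 h serum deprivation. They were then pretreated with compound before agonist stimulation in serum-free medium. Phospho-p100, IκBα levels and phospho-p65 (Ser536) were assessed by Western blot.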

[2] = molecular target: T2, Inhibitor of nuclear factor kappa-B kinase subunit alpha (Homo sapiens, UniProt O15111); assay: (§2) Inhibition of IKKalpha in human U2OS cells assessed as decrease in FCS induced p100 phosphorylation at ser866/870 residues preincubated for 1 hr followed by FCS stimulation for 4 hrs by Western blot analysis; assay type: cell-based; outline: as §1
T2 sequence (O15111 whole entry): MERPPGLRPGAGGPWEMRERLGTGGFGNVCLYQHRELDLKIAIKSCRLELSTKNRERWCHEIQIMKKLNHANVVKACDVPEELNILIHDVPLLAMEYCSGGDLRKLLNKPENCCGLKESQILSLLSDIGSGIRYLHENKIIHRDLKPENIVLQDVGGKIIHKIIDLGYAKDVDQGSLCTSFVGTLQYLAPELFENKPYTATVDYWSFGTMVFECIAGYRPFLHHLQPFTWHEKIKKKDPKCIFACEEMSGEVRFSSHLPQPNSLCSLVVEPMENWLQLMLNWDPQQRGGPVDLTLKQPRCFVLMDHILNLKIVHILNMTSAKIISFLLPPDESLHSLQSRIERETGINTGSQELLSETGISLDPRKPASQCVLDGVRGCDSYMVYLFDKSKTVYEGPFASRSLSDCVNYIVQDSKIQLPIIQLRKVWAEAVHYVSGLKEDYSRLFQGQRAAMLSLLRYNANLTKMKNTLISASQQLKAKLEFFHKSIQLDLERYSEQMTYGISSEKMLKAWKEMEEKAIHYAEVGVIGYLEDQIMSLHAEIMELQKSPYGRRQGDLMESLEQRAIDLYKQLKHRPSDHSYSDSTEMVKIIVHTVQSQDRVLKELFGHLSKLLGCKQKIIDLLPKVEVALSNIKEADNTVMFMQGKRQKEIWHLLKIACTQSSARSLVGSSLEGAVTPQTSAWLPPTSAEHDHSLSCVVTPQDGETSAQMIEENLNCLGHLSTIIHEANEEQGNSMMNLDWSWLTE

[3] = molecular target: T3, Inhibitor of nuclear factor kappa-B kinase subunit alpha (Homo sapiens) (UniProt O15111); assay: as §2; assay type: cell-based; outline: as §1
T3 sequence (whole entry): T2 sequence (O15111 whole entry)

[4] = molecular target: T1, Inhibitor of nuclear factor kappa-B kinase subunit beta; assay: Inhibition of recombinant full length human IKKbeta expressed in baculovirus infected sf9 insect cells using biotinylated IkBalpha as substrate after 60 mins by DELFIA
Outline: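 Recombinant IKKβ (37 nM) was incubated with biotinylated IκB-α (Ser32) peptide (0.375 μM) and 40 μM ATP in Tris-HCl pH 7.5 with MgCl2, EDTA, DTT and BSA for 60 min at 30 °C. The reaction was quenched with EDTA and captured on streptavidin. Detection used anti-phospho-IκBα (Ser32/36) mAb plus Eu-anti-mouse IgG, read by time-resolved fluorescence (340/615 nm). Apparent Ki was obtained via Cheng–Prusoff, n=3.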

[5] = molecular target: T1, Inhibitor of nuclear factor kappa-B kinase subunit beta; assay: Inhibition of IKKbeta in human U2OS cells assessed as decrease in TNFalpha induced p65 phosphorylation at ser536 residues at 100 uM preincubated for 1 hr followed by TNFalpha stimulation for 30 mins by Western blot analysis; assay type: cell-based; settings: 0.5 h; outline: as §1
[6] = molecular target: T2, Inhibitor of nuclear factor kappa-B kinase subunit alpha; assay: Inhibition of recombinant human N-terminal GST-tagged IKKalpha (1 to 745 residues) expressed in baculovirus expression system using biotinylated IkBalpha as substrate after 60 mins by DELFIA
[7] = molecular target: T4, Inhibitor of nuclear factor kappa-B kinase subunit alpha (Mus musculus) (UniProt Q60680); assay: Inhibition of IKKalpha in IKKbeta knockout mouse embryonic fibroblast cells harboring Adv.NF-kB.luc assessed as IL-1beta induced NF-kB transcriptional activation at 100 uM pretreated for 1 hr followed by IL-1beta stimulation for 6 hrs by luciferase reporter gene assay relative to control; set-up: scale not given: the % may be the effect or the level left
T4 sequence (whole entry): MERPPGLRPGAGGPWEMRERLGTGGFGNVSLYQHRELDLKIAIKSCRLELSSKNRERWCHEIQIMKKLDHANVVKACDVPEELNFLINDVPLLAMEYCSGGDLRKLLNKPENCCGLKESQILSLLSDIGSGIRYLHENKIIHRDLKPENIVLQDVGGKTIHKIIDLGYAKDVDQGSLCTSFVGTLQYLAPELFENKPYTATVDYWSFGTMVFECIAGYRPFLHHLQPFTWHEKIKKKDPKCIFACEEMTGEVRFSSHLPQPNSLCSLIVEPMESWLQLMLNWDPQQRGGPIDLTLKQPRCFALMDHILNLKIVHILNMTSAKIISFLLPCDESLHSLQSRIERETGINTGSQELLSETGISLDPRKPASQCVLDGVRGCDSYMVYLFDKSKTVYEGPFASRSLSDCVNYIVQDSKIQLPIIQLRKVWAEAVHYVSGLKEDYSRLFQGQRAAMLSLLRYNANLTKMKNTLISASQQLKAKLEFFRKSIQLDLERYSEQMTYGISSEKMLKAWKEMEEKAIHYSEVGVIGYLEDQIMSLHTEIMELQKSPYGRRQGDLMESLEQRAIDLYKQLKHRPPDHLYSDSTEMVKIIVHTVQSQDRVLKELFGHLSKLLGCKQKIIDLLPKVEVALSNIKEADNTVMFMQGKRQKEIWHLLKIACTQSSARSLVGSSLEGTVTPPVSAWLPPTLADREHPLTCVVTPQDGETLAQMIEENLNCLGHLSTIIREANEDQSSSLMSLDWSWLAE
Outline: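 IKKβ knockout MEFs infected with Adv.NF-kB.luc (up to 300 pfu/cell, 24 h, 10% DMEM), replated and serum-starved 24 h. Pretreated 1 h with compound, then IL-1β (10 ng/mL) for 6 h. Lysis buffer contained 0.2 mM luciferin, and luminescence was read as RLU. Results are expressed as % of IL-1β + DMSO stimulation.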

- inhibition (INH) [1]: Not Active
- IC50 [2]: 13900 to 19100 nM
- inhibition [3]: Dose-dependent effect
- Ki [4]: 2300 nM
- inhibition (INH) [5]: Not Active
- Ki [6]: 650 nM
- Activity [7]: 18.8%
Structure (SMILES): N#Cc1c[nH]c2nc(N)nc(-c3ccc(CO)cc3)c12
